Data taken from paper PMC4539048 (Science translational medicine, 2015).

How the values were obtained:
[1] = system: P. falciparum Dd2 and resistant clones; experiment: microbe, parasite or virus in culture; assay type: cell-based; details: isolates derived from Dd2 and K1
P. falciparum Dd2 [2] = assay type: cell-based
P. falciparum HB3 = experiment: In vitro selection of resistant parasites, HB3; assay type: cell-based; details: HB3 strain
P. falciparum 3D7 [3] = experiment: Blood-stage phenotype and development by microscopy; assay type: cell-based; details: 10xEC50, 48 h
Outline: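 Giemsa-stained smears were scored by microscopy, at least 200 cells per condition, for stage arrest and morphology. Standard antimalarials served as controls.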

P. falciparum Dd2 [4] = details: Dd2, same 3xEC50 protocol; cited from earlier work
[5] = system: G6PD-deficient human red blood cells; assay type: in vivo, NOD-SCID mice; details: blood type A- G6PD-deficient human red blood cells
[6] = system: P. falciparum NF54 liver-stage parasites; details: historical data using the same donor; cited from earlier work
[7] = system: Salmonella typhimurium-E. coli; experiment: 5-strain bacterial reverse mutation assay
human DHODH = human DHODH (Homo sapiens, UniProt Q02127); experiment: DHODH inhibition, DCIP spectrophotometric assay; assay type: biochemical; details: mean of 3 technical replicates, 95% confidence interval in parentheses
mouse DHODH = mouse DHODH (Mus musculus, UniProt O35435); experiment: DHODH inhibition, DCIP spectrophotometric assay; assay type: biochemical; details: mean of 3 technical replicates, 95% confidence interval in parentheses
[8] = target: P. falciparum DHODH (PfDHODH) (Plasmodium falciparum, UniProt Q08210); assay type: biochemical; details: for IC50, P. falciparum DHODH: mean of 3 technical replicates, 95% confidence interval in parentheses
P. falciparum 3D7 [9] = experiment: In vitro P. falciparum 3D7 growth inhibition; assay type: cell-based; details: for P. falciparum 3D7 growth inhibition EC50: 0.5% Albumax-II medium, 95% confidence intervals in parenthesis
Outline: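 SYBR-green growth assay on P. falciparum 3D7 and drug-resistant lines, including chloroquine- and pyrimethamine-resistant parasites, cultured in RPMI-1640 with 0.5% Albumax-II. At least triplicate data per concentration. EC50 from the log(inhibitor) vs response variable-slope (four-parameter) fit by nonlinear least squares, reported with 95% confidence intervals of the fit.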

rat DHODH = rat DHODH (Rattus norvegicus, UniProt Q63707); experiment: DHODH inhibition, DCIP spectrophotometric assay; assay type: biochemical; details: mean of 3 technical replicates, 95% confidence interval in parentheses
dog DHODH = dog DHODH (Canis lupus familiaris, UniProt A0A8I3MWX2); experiment: DHODH inhibition, DCIP spectrophotometric assay; assay type: biochemical; details: mean of 3 technical replicates, 95% confidence interval in parentheses
[10] = Metabolite identification and profiling in pooled plasma; assay type: in vivo; details: all species, mass spectrometry peak area ratios, single dose of DSM265
Outline: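 Pooled plasma from single-dose PK studies in mice, rabbits, monkeys and dogs was profiled by mass spectrometry. Metabolites were identified, and the main oxidative metabolite's structure was confirmed by synthesis. Each metabolite's exposure was estimated as a share of parent AUC from peak area ratios.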

rabbit DHODH = rabbit DHODH (Oryctolagus cuniculus, UniProt G1SWF3); experiment: DHODH inhibition, DCIP spectrophotometric assay; assay type: biochemical; details: mean of 3 technical replicates
P. vivax DHODH (PvDHODH) = P. vivax DHODH (PvDHODH) (Plasmodium vivax, UniProt A5K1N1); experiment: DHODH inhibition, DCIP spectrophotometric assay; assay type: biochemical; details: mean of 3 technical replicates, 95% confidence interval in parentheses

Sequence of P. falciparum DHODH (PfDHODH) (Q08210 24-569): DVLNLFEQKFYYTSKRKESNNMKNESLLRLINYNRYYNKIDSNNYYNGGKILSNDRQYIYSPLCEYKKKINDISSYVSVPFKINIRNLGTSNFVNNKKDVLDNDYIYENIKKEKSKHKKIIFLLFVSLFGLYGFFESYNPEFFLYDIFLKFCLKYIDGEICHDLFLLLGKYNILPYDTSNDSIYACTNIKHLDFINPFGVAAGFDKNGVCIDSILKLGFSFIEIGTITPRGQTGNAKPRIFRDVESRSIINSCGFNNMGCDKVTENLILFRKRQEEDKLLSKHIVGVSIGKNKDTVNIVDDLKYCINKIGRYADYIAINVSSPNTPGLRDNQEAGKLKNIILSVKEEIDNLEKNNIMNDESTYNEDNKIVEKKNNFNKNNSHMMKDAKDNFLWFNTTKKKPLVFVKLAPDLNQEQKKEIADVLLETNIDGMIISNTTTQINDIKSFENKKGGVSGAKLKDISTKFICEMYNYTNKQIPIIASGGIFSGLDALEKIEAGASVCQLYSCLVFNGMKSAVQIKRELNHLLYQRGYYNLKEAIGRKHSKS
Sequence of rat DHODH (Q63707 whole entry): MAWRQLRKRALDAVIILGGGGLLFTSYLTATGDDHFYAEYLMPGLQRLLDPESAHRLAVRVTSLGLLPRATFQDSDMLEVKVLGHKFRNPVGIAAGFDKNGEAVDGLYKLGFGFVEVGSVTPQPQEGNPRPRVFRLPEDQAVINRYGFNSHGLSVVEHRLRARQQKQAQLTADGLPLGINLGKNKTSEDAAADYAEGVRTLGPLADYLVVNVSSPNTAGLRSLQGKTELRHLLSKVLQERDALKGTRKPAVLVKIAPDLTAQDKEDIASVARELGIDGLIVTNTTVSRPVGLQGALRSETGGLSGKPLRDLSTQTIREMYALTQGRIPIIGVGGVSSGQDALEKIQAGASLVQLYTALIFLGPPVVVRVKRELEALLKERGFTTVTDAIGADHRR
Sequence of dog DHODH (A0A8I3MWX2 1-406): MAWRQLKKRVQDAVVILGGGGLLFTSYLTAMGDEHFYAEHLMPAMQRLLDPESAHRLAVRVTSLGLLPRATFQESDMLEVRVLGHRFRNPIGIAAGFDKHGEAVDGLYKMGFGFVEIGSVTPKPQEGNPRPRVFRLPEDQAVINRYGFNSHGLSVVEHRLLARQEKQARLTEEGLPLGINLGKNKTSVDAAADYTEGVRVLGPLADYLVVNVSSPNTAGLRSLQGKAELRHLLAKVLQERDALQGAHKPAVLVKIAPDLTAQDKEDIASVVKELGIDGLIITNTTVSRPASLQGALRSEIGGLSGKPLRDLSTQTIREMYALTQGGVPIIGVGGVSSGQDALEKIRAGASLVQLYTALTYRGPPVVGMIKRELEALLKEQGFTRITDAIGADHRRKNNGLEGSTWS
Sequence of mouse DHODH (O35435 whole entry): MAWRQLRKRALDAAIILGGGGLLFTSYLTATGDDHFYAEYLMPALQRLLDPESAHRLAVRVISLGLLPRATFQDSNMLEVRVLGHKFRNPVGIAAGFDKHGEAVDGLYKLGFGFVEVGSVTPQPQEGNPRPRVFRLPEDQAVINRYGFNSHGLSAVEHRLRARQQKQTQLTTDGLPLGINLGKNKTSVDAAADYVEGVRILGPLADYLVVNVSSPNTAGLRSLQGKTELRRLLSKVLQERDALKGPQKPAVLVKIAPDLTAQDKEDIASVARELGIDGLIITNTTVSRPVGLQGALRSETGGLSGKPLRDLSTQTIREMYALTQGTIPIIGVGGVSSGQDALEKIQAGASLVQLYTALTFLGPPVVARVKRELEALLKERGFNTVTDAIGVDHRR
Sequence of human DHODH (Q02127 whole entry): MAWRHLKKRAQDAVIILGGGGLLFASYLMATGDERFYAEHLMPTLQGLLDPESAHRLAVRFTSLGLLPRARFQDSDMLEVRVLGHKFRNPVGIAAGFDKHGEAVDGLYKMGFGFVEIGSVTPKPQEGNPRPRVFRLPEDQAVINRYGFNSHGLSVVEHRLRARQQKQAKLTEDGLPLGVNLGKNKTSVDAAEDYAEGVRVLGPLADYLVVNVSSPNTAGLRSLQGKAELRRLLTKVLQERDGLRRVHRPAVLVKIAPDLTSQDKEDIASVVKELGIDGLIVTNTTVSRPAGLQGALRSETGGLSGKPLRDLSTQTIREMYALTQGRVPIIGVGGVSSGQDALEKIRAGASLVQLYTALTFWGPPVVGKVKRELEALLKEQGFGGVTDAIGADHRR
Sequence of rabbit DHODH (G1SWF3 1-395): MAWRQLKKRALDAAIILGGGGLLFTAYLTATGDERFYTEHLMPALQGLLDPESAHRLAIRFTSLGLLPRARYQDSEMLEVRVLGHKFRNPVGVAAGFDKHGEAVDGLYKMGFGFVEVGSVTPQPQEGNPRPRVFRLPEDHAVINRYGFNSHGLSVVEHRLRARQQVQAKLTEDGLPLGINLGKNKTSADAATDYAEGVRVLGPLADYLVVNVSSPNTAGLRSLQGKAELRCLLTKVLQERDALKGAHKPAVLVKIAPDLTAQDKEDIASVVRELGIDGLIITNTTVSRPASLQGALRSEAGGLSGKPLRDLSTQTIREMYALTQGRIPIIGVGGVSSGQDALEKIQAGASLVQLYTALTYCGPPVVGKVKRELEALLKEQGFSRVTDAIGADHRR

Q: Which results are given for O=C1C(O)=C([C@H]2CC[C@H](c3ccc(Cl)cc3)CC2)C(=O)c2ccccc21 [atovaquone]?
A: sensitivity of DSM265-resistant isolates to the drug [1]: fully sensitive; drug concentration required to suppress emergence of resistant parasites (P. falciparum Dd2 [2]; Dd2, inoculum 2×10^7 parasites): 33 xEC50; EC50 increase of resistant Dd2 parasites over wild-type (P. falciparum Dd2 [2]; parasites selected with the same drug): 10 fold; outcome of resistance selection (P. falciparum HB3): resistant HB3 parasites could be obtained

Q: Which “blood-stage phenotype after treatment” value (P. falciparum 3D7 [3]) does the source give for CCc1nc(N)nc(N)c1-c1ccc(Cl)cc1 [pyrimethamine] here?
A: The value was “arrested as mature trophozoites”.

Q: With CCN(CC)CCCC(C)Nc1ccnc2cc(Cl)ccc12 (centres unmarked) [chloroquine] as the compound, how does the “minimum inoculum for resistance (MIR)” value (P. falciparum Dd2 [4]) read?
A: Its value is 10^8.

Q: For COc1cc(NC(C)CCCN)c2ncccc2c1 (centres unmarked) [primaquine], which hemolytic toxicity [5] is on record?
A: The hemolytic toxicity was “substantial loss in human RBCs”.

Q: And the “EC50 on hepatocyte infection rate (EEF count)” value [6]?
A: Its value is 0.20 (0.059 – 0.71) μg/mL.

Q: What about the “Liver-stage schizont EC50 (EEF diameter/size)” value [6] of the same compound?
A: Its value is 0.15 µg/mL.

Q: Which “mutagenic activity (Ames test)” value [7] does the source give for Nc1ccc(S(F)(F)(F)(F)F)cc1 [SF5-aniline] here?
A: Its value is “non-mutagenic”.

Q: With Cc1cc(Nc2ccc(S(F)(F)(F)(F)F)c(F)c2)n2nc(C(C)(F)F)nc2n1 [DSM430, 2-(1,1-difluoroethyl)-N-(3-fluoro-4-(pentafluoro-l^6-sulfanyl)phenyl)-5-methyl-[1,2,4]triazolo[1,5-a]pyrimidin-7-amine] as the compound, how does the “IC50, Human DHODH” value (human DHODH) read?
A: The value was 3.7 (2.6 – 4.8) μg/mL.

Q: What about the “IC50, Mouse DHODH” value (mouse DHODH) of the same compound?
A: The value was 0.10 (0.082 – 0.12) μg/mL.

Q: And the “IC50, P. falciparum DHODH” value [8]?
A: Its value is 0.010 (0.0079 – 0.014) μg/mL.

Q: What about the “P. falciparum 3D7 growth inhibition EC50” value (P. falciparum 3D7 [9]) of the same compound?
A: The value was 0.0002 (0.00011 – 0.00056) μg/mL.

Q: And the “IC50, Rat DHODH” value (rat DHODH)?
A: Its value is 0.082 (0.069 – 0.099) μg/mL.

Q: And the “IC50, Dog DHODH” value (dog DHODH)?
A: Its value is 0.56 (0.48 – 0.65) μg/mL.

Q: For C[C@@H]1CC[C@H]2[C@@H](C)C(=O)O[C@@H]3O[C@@]4(C)CC[C@@H]1[C@]32OO4 [artemisinin], which “blood-stage phenotype after treatment” value (P. falciparum 3D7 [3]) is on record?
A: Its value is “pyknotic”.

Q: What about the “sensitivity of DSM265-resistant isolates to the drug” value [1] of the same compound?
A: Its value is “fully sensitive”.

Q: Which “plasma metabolite exposure as share of the parent AUC” value [10] does the source give for CC(F)(F)c1nc2nc(CO)cc(Nc3ccc(S(F)(F)(F)(F)F)cc3)n2n1 [DSM450, (2-(1,1-difluoroethyl)-7-((4-(pentafluoro-l^6-sulfanyl)phenyl)amino)-[1,2,4]triazolo[1,5-a]pyrimidin-5-yl)methanol] here?
A: Its value is 4–27%.

Q: And the “IC50, Rabbit DHODH” value (rabbit DHODH)?
A: Its value is >43 µg/mL.

Q: And the “IC50, Human DHODH” value (human DHODH)?
A: Its value is >43 µg/mL.

Q: And the “IC50, P. vivax DHODH” value (P. vivax DHODH (PvDHODH))?
A: Its value is 0.11 (0.081 – 0.15) μg/mL.

Q: And the “IC50, Mouse DHODH” value (mouse DHODH)?
A: Its value is 4.5 (3.1 – 6.9) μg/mL.

Q: What about the “fold less potent than DSM265 as a PfDHODH inhibitor” value [8] of the same compound?
A: The value was 3 fold.

Q: And the “IC50, P. falciparum DHODH” value [8]?
A: Its value is 0.032 (0.026 – 0.040) μg/mL.

Q: And the “fold less active than DSM265 against P. falciparum 3D7 parasites” value (P. falciparum 3D7 [9])?
A: Its value is 43 fold.

Q: What about the “P. falciparum 3D7 growth inhibition EC50” value (P. falciparum 3D7 [9]) of the same compound?
A: The value was 0.079 (0.042 – 0.15) μg/mL.

Q: What about the “IC50, Rat DHODH” value (rat DHODH) of the same compound?
A: Its value is 1.6 (1.2 – 2.0) μg/mL.

Q: And the “IC50, Dog DHODH” value (dog DHODH)?
A: Its value is 25 (21 – 29) μg/mL.
